Measured values reported in PubChem BioAssay.
Active and inactive are the calls of the source.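 Rule for the calls, unless noted: active = duplicate-averaged activation above buffer control mean plus 5 SD of those controls; inactive = the rest.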

Tests used:
[1] = thallium flux activation in parental CHO cells, counter-screen for KCNQ1 potentiator project (AID 493006); conditions: parental CHO-K1 cells, FluxOR thallium flux, at 10 µM; stronger effect = higher value;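 for activation: fluorescence ratio of max minus min over baseline after K+ and Tl+ depolarization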
Procedure, shortened: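 Material: parental CHO-K1 cells, FluxOR dye-loaded; Also added: Potassium/thallium depolarization pulse; Schedule: overnight 37 °C plating, 90 min dye, 20 min dark compound; Signal: kinetic FluxOR fluorescence, 10 s baseline, 110 s after stimulus.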

[2] = molecular target: Potassium voltage-gated channel subfamily KQT member 1 (Homo sapiens) (UniProt P51787); experiment: KCNQ1 potassium channel potentiators, confirmation, FluxOR thallium flux, CHO cells, duplicates (AID 493007;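 active = potentiation averaged over duplicate wells exceeding buffer-only control mean by more than 3 SD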;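 for outcome: cells depolarized by a potassium plus thallium sulfate stimulus after compound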); conditions: KCNQ1 cell line, FluxOR thallium flux fluorescence, at 10 µM; stronger effect = higher value, % of reference activator effect, buffer zero
Potassium voltage-gated channel subfamily KQT member 1 (Homo sapiens), sequence (P51787 whole entry, looked up): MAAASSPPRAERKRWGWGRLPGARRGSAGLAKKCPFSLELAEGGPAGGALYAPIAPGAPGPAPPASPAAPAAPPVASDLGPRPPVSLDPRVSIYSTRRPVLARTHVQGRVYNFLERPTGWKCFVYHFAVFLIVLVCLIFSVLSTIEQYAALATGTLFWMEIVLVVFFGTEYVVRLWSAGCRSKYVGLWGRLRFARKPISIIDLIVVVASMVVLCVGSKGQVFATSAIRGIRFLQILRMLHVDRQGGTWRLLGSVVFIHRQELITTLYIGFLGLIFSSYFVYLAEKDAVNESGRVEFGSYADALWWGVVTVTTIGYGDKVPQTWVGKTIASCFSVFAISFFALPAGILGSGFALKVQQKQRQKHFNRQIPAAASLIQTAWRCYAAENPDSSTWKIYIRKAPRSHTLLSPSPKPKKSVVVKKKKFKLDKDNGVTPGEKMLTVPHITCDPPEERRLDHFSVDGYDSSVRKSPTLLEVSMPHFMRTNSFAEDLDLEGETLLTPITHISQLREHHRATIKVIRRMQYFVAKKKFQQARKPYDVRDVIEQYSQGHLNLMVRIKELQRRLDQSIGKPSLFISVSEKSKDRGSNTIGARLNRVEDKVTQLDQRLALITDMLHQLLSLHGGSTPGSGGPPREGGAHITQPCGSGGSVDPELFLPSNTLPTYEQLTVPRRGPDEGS
Procedure, shortened: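 System: KCNQ1-expressing CHO cell line; technique: kinetic thallium influx fluorescence with FluxOR dye, 10 s baseline, 110 s post-stimulus; timing: dye 90 min then compound 20 min, both at room temperature; controls: buffer-only wells as 0% and R-L3 activator as 100%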

[3] = molecular target: Potassium voltage-gated channel subfamily KQT member 2 (Rattus norvegicus) (UniProt O88943); experiment: rat KCNQ2 channel potentiation, selectivity assay for KCNQ1 potentiator project, KCNQ2-CHO-K1 cells (AID 493009;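 active = mean duplicate potentiation above the buffer control mean plus 5 SD of buffer wells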;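 note: assay conditions were tuned for KCNQ1 rather than KCNQ2 modulators; signal is max minus min fluorescence divided by baseline after thallium stimulus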); conditions: FluxOR thallium flux fluorescence, at 10 µM; stronger effect = higher value, scaled: buffer 0, activator control 100
Potassium voltage-gated channel subfamily KQT member 2 (Rattus norvegicus), sequence (O88943 whole entry, looked up): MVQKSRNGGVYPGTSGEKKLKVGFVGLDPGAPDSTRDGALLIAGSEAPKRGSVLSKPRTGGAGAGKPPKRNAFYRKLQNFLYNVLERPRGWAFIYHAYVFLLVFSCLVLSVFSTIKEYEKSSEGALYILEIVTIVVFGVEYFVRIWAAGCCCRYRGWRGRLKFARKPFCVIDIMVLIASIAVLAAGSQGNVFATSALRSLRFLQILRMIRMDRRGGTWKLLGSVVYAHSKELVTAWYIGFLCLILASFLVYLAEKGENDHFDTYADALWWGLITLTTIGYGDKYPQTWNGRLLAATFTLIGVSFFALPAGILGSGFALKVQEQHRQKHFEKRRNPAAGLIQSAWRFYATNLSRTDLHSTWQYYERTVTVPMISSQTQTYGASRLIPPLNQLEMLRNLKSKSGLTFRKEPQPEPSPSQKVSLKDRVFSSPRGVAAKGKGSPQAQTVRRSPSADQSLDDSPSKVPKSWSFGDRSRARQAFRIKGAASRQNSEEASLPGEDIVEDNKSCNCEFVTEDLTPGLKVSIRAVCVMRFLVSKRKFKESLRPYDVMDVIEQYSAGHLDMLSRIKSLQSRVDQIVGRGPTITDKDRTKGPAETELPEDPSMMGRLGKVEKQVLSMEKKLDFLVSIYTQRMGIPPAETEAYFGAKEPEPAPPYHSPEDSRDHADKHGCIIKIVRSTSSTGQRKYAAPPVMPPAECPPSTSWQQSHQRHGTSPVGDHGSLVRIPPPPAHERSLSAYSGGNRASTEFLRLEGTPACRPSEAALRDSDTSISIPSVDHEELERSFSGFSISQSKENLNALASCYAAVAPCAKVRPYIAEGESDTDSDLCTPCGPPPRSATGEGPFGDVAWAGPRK

[4] = molecular target: Potassium voltage-gated channel subfamily KQT member 1 (Homo sapiens) (UniProt P51787); experiment: KCNQ1 channel current potentiators, confirmation, orthogonal assay for KCNQ1 potentiator project, IonWorks patch clamp, KCNQ1-CHO cells (AID 493184;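 active = current rise at least 3 SD above the untreated control mean in each of two repeat wells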); conditions: automated patch clamp current, at 10 µM; stronger effect = higher value
Procedure, shortened: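 Test system: KCNQ1-expressing CHO cells. Medium: pH 7.4 external bath. Probe or stimulus: voltage step from -90 mV holding to +40 mV, 2,000 ms. Compound: 10 µM final, single point. Detection: automated perforated-patch electrophysiology. Read-out: percent current increase versus pre-compound level. Repeats: two replicates.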

| Structure (SMILES) | outcome [1] | outcome [2] | outcome [3] | outcome [4] | potentiation [3] | activation [1] | potentiation [2] |
| --- | --- | --- | --- | --- | --- | --- | --- |
| COc1cccc(CN(C)C(=O)c2cc(COc3ccc4ncccc4c3)on2)c1 | inactive | inactive | inactive | inactive | – | – | – |
| O=C(CCOc1ccccc1)Nc1ccnn1C1CCN(Cc2ccc(CO)o2)CC1 | inactive | inactive | inactive | inactive | – | – | – |
| COc1ccc(CC(=O)c2ccccc2C(=O)O)cc1 | inactive | inactive | inactive | inactive | – | – | – |
| Cc1nn2c(NCc3ccccn3)cc(C(C)C)nc2c1-c1ccccc1 | inactive | inactive | inactive | inactive | – | – | – |
| O=C(COC(=O)C1CCC(=O)N1)Nc1ccc(Oc2ccccc2)cc1 (stereo not given) | inactive | inactive | inactive | inactive | – | – | – |
| CC(C)CSc1n[nH]c(=S)s1 | inactive | inactive | – | inactive | 145% (active) | – | – |
| COCCN(Cc1cc2cc3c(cc2nc1Cl)OCO3)C(=O)c1ccc(C)cc1 | inactive | inactive | inactive | inactive | – | – | – |
| CC(C)(C)NC(=O)C(=O)NNC(=O)c1cccc(Br)c1 | – | – | – | inactive | 229% (active) | 242% (active) | 34% (active) |
| CN1CCN(CC/C=C2/c3ccccc3Sc3ccc(S(=O)(=O)N(C)C)cc32)CC1 | inactive | inactive | inactive | inactive | – | – | – |
| Nc1nc(N)c2sc3nc4c(cc3c2n1)CCC4 | inactive | inactive | inactive | inactive | – | – | – |
| CCOC(=O)c1ccc(NC(=S)N2CCSC2c2ccc(Br)cc2)cc1 (stereo not given) | inactive | inactive | inactive | inactive | – | – | – |
| COc1cc(CNCc2ccccn2)ccc1OCc1c(Cl)cccc1Cl | inactive | inactive | inactive | inactive | – | – | – |
| OC(CNC1CCCCC1)COCCOc1ccc(Br)cc1 (stereo not given) | inactive | inactive | inactive | inactive | – | – | – |
| COc1cccc(CNC(=O)C2CCN(S(=O)(=O)c3ccc(-n4cnnn4)cc3)CC2)c1 | inactive | inactive | inactive | inactive | – | – | – |
| CCC(O)C1CCN(Cc2cn(Cc3ccccc3)nc2-c2cc3ccccc3o2)CC1 (stereo not given) | – | – | – | inactive | 230% (active) | 170% (active) | 75% (active) |
| O=C(NC(=S)NCc1ccccc1)c1cccs1 | – | – | – | inactive | 232% (active) | 167% (active) | 81% (active) |
| CCC(C(=O)OCC(=O)NC(=O)NC(C)(C)C)c1ccccc1 (stereo not given) | inactive | inactive | inactive | inactive | – | – | – |
| C=CCn1c(=S)[nH]c2sc3c(c2c1=O)CCCC3 | – | – | – | inactive | 294% (active) | 294% (active) | 97% (active) |
| Oc1[nH]c2ccc(Br)cc2c1N=NC(=S)NCC1CCCO1 (stereo not given) | – | – | – | inactive | 204% (active) | 182% (active) | 37.5% (active) |
| Cc1ccc(-c2n[nH]c(=S)nc2-c2ccc(C)cc2)cc1 | – | – | – | inactive | 159% (active) | 160% (active) | 32% (active) |

| Structure (SMILES) | outcome [1] | outcome [2] | outcome [3] | outcome [4] | potentiation [3] | activation [1] | potentiation [2] |
| --- | --- | --- | --- | --- | --- | --- | --- |
| N#Cc1cn(CC(=O)NCC2CCCO2)c2ccccc12 (stereo not given) | inactive | inactive | inactive | inactive | – | – | – |
| O=C(NC(=S)Nc1ccccc1Cl)c1cncc(Br)c1 | inactive | inactive | inactive | inactive | – | – | – |
| O=C(O)c1cnn(-c2ccccc2)c1-c1ccncc1 | – | – | – | inactive | 202% (active) | 145% (active) | 84% (active) |
| COc1ccc(OCC(=O)NNC(=O)c2cccs2)cc1 | – | – | – | inactive | 168% (active) | 146% (active) | 47.5% (active) |
| CC(=O)CC1(OC(C)=O)C(=O)N(C)c2ccccc21 (stereo not given) | inactive | inactive | inactive | inactive | – | – | – |
| COc1ccc(CNC(=O)COC(=O)/C=C/c2ccc(Cl)cc2)cc1 | inactive | inactive | inactive | inactive | – | – | – |
| CCNC(=S)N=Nc1c(O)n(Cc2ccc(Cl)cc2)c2ccccc12 | inactive | – | – | inactive | 172% (active) | – | 37% (active) |
| COc1ccc(NC(=O)C(=O)NNC(=O)c2cccs2)c(OC)c1 | – | – | – | inactive | 220% (active) | 246% (active) | 37.5% (active) |
| CC(=O)OCC(=O)[C@@]1(OC(C)=O)[C@@H](C)C[C@H]2[C@@H]3C[C@H](F)C4=CC(=O)C=C[C@]4(C)[C@@]3(F)[C@@H](O)C[C@@]21C | inactive | inactive | inactive | inactive | – | – | – |
| Cc1nc2c(c3c1[nH]c1ccccc13)C(=O)CC(C)(C)C2 | inactive | inactive | inactive | inactive | – | – | – |
| Cc1cc(=O)oc2cc(OCC3CC(c4ccccc4Cl)=NO3)ccc12 (stereo not given) | – | – | inactive | inactive | – | 156% (active) | 30.5% (active) |
| Cc1ccc(N2C(=O)N3[C@H](c4ccc(F)cc4)[C@@H]4C(=O)N(C5CCCCC5)C(=O)[C@@H]4[C@]3(Cc3ccccc3)C2=O)cc1 | inactive | inactive | inactive | inactive | – | – | – |
| O=C(Nc1ccc2[nH]c(=S)sc2c1)Nc1ccccc1F | – | – | – | inactive | 240% (active) | 150% (active) | 68% (active) |
| CCC(Cc1ccccc1)n1c(=S)[nH]c2ccccc2c1=O (stereo not given) | inactive | – | inactive | inactive | – | – | 19% (active) |
| COC(=O)c1c(NC(=O)c2ccccc2)sc(C(=O)c2ccccc2)c1C | inactive | inactive | inactive | inactive | – | – | – |
| Cc1[nH]n(-c2ccc(Cl)cc2)c(=O)c1/C=N/c1nnc(-c2ccccc2)s1 | – | – | – | inactive | 466% (active) | 678% (active) | 182% (active) |
| COc1ccc(C(=O)CC(=O)C(=O)Nc2ccc(C)c(Cl)c2)cc1 | – | – | inactive | inactive | – | 138% (active) | 26% (active) |
| S=c1nc(-c2ccccc2)[nH]c2ccccc12 | – | – | – | inactive | 294% (active) | 316% (active) | 110% (active) |
| CC(=O)OC1OCCOC1NC(=S)Nc1ccc(C)cc1 (stereo not given) | inactive | inactive | inactive | inactive | – | – | – |
| CN(C)CCCC1(O)c2ccccc2C=Cc2ccccc21 | – | – | inactive | inactive | – | 139% (active) | 29% (active) |

| Structure (SMILES) | outcome [1] | outcome [2] | outcome [3] | outcome [4] | potentiation [3] | activation [1] | potentiation [2] |
| --- | --- | --- | --- | --- | --- | --- | --- |
| S=c1[nH]nc(-c2cccs2)n1/N=C/c1c(Cl)cccc1Cl | inactive | – | – | inactive | 196% (active) | – | 30% (active) |
| FC(F)(F)c1cnc2c(c1)[nH]c(=S)n2-c1ccc(Cl)cc1 | – | – | – | inactive | 178% (active) | 142% (active) | 27% (active) |
| COc1ccc(C)cc1NC(=O)C1C2C=CC(C2)C1C(=O)O (stereo not given) | inactive | inactive | inactive | inactive | – | – | – |
| c1csc(-c2csc3ncnc(NCCCN4CCOCC4)c23)c1 | inactive | inactive | inactive | inactive | – | – | – |
| O=C(NC(=S)Nc1ccccc1)c1csnn1 | – | – | – | inactive | 642% (active) | 588% (active) | 260% (active) |
| C/C(Cl)=C\Cn1c(O)c(N=NC(N)=S)c2cc(Br)ccc21 | inactive | – | inactive | inactive | – | – | 70.5% (active) |
| CCc1ccc(/C=C/C(=O)c2cc(Br)ccc(=O)c2O)cc1 | – | – | – | inactive | 296% (active) | 203% (active) | 140% (active) |
| COC(=O)c1c(NC(=S)Nc2ccc(F)cc2[N+](=O)[O-])sc2c1CCCCC2 | – | – | – | inactive | 180% (active) | 160% (active) | 32.5% (active) |
| Oc1oc(-c2cccc3ccccc23)nc1/C=N/c1nccs1 | inactive | – | – | inactive | 164% (active) | – | 48.5% (active) |
| CCCCCn1c(=O)c2ccccc2n2c(=S)[nH]nc12 | – | – | – | inactive | 158% (active) | 152% (active) | 39% (active) |
| COc1cccc(C(=O)NNC(=O)C(=O)Nc2ccc(C)c(Cl)c2)c1 | – | – | – | inactive | 311% (active) | 278% (active) | 99% (active) |
| CCOC(=O)CSc1nc2ccccc2n2c(C)nnc12 | inactive | inactive | inactive | inactive | – | – | – |
| Cc1nn(-c2ccccc2)c(Cl)c1/C=N\NC(=O)c1cncc(Br)c1 | inactive | inactive | inactive | inactive | – | – | – |
| O=C(NC(=S)Nc1ccccc1Cl)c1ccco1 | – | inactive | – | inactive | 146% (active) | 140% (active) | – |
| O=C(/C=C/c1ccccc1Cl)c1ccccc(=O)c1O | – | – | – | inactive | 374% (active) | 214% (active) | 134% (active) |
| C=CCOc1ccc(/C=C2\SC(=S)N(NS(=O)(=O)c3ccc(C)cc3)C2=O)cc1 | – | – | – | inactive | 852% (active) | 447% (active) | 444% (active) |
| COc1cc(C2C(C#N)=C(N)Oc3cc(O)ccc32)cc2c1OCO2 (stereo not given) | inactive | inactive | inactive | inactive | – | – | – |
| C=C[C@@]1(C)CC(=O)[C@]2(O)[C@@]3(C)[C@@H](O)CCC(C)(C)[C@@H]3[C@H](OC(C)=O)[C@H](O)[C@@]2(C)O1 | inactive | inactive | inactive | inactive | – | – | – |
| Cc1csc(NC(=S)NC(=O)c2ccccc2)n1 | inactive | – | – | inactive | 156% (active) | – | 32% (active) |
| COc1cccc(C(=O)NC(=S)N2c3ccccc3CC2C)c1OC (stereo not given) | inactive | inactive | inactive | inactive | – | – | – |
